High-throughput results from PubChem BioAssay.
bIAP inhibitor – bovine intestinal alkaline phosphatase inhibitors, primary screen, selectivity assay for TNAP inhibitor project, biochemical, bovine IAP, CDP-star luminescence; purified bovine IAP, 30 min; inhibition, % at 20 µM; 190,000 tested, under 10 active; AID 1019, 2008;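 active = over 50% inhibition of intestinal alkaline phosphatase at 20 µM in the single-dose screen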
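System: Purified bovine intestinal alkaline phosphatase (IAP) enzyme | Input: IAP diluted 1/65,000,000 in the well | Also added: CDP-star chemiluminescent phosphatase substrate, 30 µM final | Dosing: 20 µM single dose | Times: Enzyme reaction for 30 min at room temperature | Detection: Luminescence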
mIAP block – inhibitors of mouse IAP, primary screen, biochemical, luminescence, uHTS; purified mouse IAP, CDP-Star luminescence, 30 min; inhibition, % at 10 µM; 330,000 tested, 0.2% active; intestinal alkaline phosphatase [Mus musculus]; AID 2806, 2010;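 active = inhibition of at least 40% at 10 µM in the primary screen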;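 note: plate controls were DMSO with enzyme for no effect and no enzyme wells for full effect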
hIAP act – human IAP activators, primary screen, biochemical, luminescence, uHTS | Intestinal-type alkaline phosphatase (Homo sapiens), P09923 | purified human IAP, CDP-Star luminescence, 30 min; stronger effect = higher value; 1 = vehicle-only enzyme, 0 = enzyme-free background | activation factor at 10 µM | 330,000 tested, 0.16% active;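 active = activation factor of the enzyme at least 2-fold when tested at 20 µM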
Target sequence (P09923 whole entry, looked up): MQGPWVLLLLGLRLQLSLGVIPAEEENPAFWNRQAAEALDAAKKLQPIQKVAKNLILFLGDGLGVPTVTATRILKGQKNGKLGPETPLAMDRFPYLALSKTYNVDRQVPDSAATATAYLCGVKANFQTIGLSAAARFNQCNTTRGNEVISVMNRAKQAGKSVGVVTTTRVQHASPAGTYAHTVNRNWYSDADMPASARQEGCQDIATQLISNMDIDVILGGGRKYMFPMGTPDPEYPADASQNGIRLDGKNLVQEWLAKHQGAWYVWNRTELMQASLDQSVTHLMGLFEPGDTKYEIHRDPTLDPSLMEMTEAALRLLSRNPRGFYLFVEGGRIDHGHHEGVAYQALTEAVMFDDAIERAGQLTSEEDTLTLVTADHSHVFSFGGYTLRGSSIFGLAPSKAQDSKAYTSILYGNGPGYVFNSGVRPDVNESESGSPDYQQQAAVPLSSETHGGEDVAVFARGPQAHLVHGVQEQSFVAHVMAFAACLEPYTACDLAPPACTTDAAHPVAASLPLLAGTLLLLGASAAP
mIAP act – activators of mouse IAP, primary screen, biochemical, luminescence, uHTS. 330,000 tested, 0.24% active. intestinal alkaline phosphatase [Mus musculus]. muIAP, CDP-Star luminescence, 30 min; stronger effect = higher value; 1 = vehicle-only enzyme signal, 0 = enzyme-free wells. activation factor at 10 µM. AID 2805, 2010;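 active = activation factor of at least 2 at 20 µM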
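System: mouse IAP enzyme. Reagent: CDP-Star chemiluminescent phosphatase substrate. Benchmarks: DMSO wells, no-enzyme wells. Times: 30 min enzyme-substrate-compound incubation at room temperature. Detection: luminescence from enzymatic CDP-Star hydrolysis. Doses: test compounds delivered from DMSO solution.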
hIAP block – human IAP inhibitors, primary screen, biochemical, luminescence, uHTS | Intestinal-type alkaline phosphatase (Homo sapiens), P09923 | purified IAP, CDP-Star luminescence, 30 min | inhibition, % at 10 µM | 330,000 tested, 0.12% active | AID 2544, 2010;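 active = inhibition reaching a set limit with compound at 10 µM in the primary screen, cut at about 35% in these data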;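 note: plate controls were DMSO wells with enzyme for no effect and no-enzyme buffer wells for full effect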
bIAP activator – bovine intestinal alkaline phosphatase activators, primary screen, biochemical, bovine IAP, CDP-star luminescence; alkaline phosphatase, intestinal [Bos taurus]; purified bovine IAP, 30 min; stronger effect = higher value; fold of DMSO-control signal, blank-subtracted; activation factor at 20 µM; 200,000 tested, 0.17% active; AID 1016, 2008;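 active = activation factor of 2 or more at 20 µM, a signal rise over negative controls twice the positive control's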
mIAP inh conf – inhibitors of mouse IAP, confirmation, biochemical, luminescence, single concentration. shares compounds with mIAP block. purified mouse IAP, CDP-Star luminescence, 30 min. inhibition, % at 10 µM. 11,000 tested, 4.7% active. AID 434971, 2010;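 active = inhibition of at least 40% at 10 µM in either of the two replicates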;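 note: plate controls were DMSO wells with enzyme for no effect and buffer wells lacking enzyme for full effect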
* marks the source's active call; other numbers are inactive results; ! = a repeat was not active. Most compounds without a hit are left out; they make up all but 0.72% or so of the library.

Screening Cc1cc(O)c(Sc2ncn[nH]2)cc1NS(=O)(=O)c1ccc(Cl)cc1 returned mIAP block 47*, hIAP act 1.1, mIAP act 0.53, hIAP block -10 and mIAP inh conf 44*.
`CCOc1ccc(NC(=O)Nc2cc(OCC(F)(F)F)cc(OCC(F)(F)F)c2)cc1` gave bIAP inhibitor 30, mIAP block -204, hIAP act 0.98, mIAP act 3*, hIAP block 2, bIAP activator 0.7 and mIAP inh conf -108.
Screening CCCSC1=N/C(=C\C=C\c2ccco2)C(=O)S1 returned bIAP inhibitor 31, mIAP block 45*, hIAP act 0.94, mIAP act 0.55, hIAP block 6, bIAP activator 0.7 and mIAP inh conf 61*.
For O=c1c(O)c(-c2cc(O)c(O)c(O)c2)oc2cc(O)cc(O)c12 the results were mIAP block 75*, hIAP act 1.2, mIAP act 0.25, hIAP block -20 and mIAP inh conf 75*.
CCCNC(=O)C(Cc1cccc(C#N)c1)NC(=O)c1ccc(C#N)cc1 (configuration not stated) was read as mIAP block 8, hIAP act 0.97, mIAP act 0.92 and hIAP block 3.
Oc1cc(O)c2c(c1)O[C@H](c1ccc(O)c(O)c1)[C@H](O)C2 was read as mIAP block 82*, hIAP act 0.81, mIAP act 0.18, hIAP block 19 and mIAP inh conf 62*.
`C#CCOCCOCCOCCNc1nc(N2CCN(C(=O)CCCCCCCCCCNC(=O)Cn3cc(C[C@@H](C)O)nn3)CC2)nc(N2CCN(C(=O)CCCCCCCCCCNC(=O)[C@@H](CCSC)n3cc(CCO)nn3)CC2)n1` gave mIAP block -184, hIAP act 0.94, mIAP act 2.8*, hIAP block 6 and mIAP inh conf -97.
Screening Cc1cccc(NS(=O)(=O)c2cc([N+](=O)[O-])ccc2C)n1 returned bIAP inhibitor -16, mIAP block 1, hIAP act 0.93, mIAP act 0.99, hIAP block 7 and bIAP activator 1.2.
`CC[C@@]1(C(=O)OC)N[C@H](CN(C)S(=O)(=O)c2ccc(OC)cc2)[C@@H]2C(=O)N(C)C(=O)[C@@H]21` gave mIAP block -18, hIAP act 1.3, mIAP act 1.2 and hIAP block -32.
For CN1CCN(NC(=O)Nc2cc(Cl)cc(Cl)c2)CC1 the results were mIAP block -143, hIAP act 1.2, mIAP act 2.4*, hIAP block -21 and mIAP inh conf -120.
`CC(C)NC(=NCc1ccc(Cl)cc1Cl)Nc1ccccc1` gave mIAP block -13, hIAP act 1.3, mIAP act 1.1 and hIAP block -27.
`CCOC(=O)c1c(C)[nH]c(C)c1S(=O)(=O)N(C)CC(=O)Nc1cccc(C)n1` gave mIAP block 4, hIAP act 1.1, mIAP act 0.96 and hIAP block -12.
O=C(Nc1ccccc1)Nc1cccc(Cl)c1 was read as bIAP inhibitor 10, mIAP block -176, hIAP act 1.1, mIAP act 2.8*, hIAP block -13, bIAP activator 0.9 and mIAP inh conf -111.
For COc1cc(NC(=S)NCCC(c2ccccc2)c2ccccc2)cc(OC)c1 the results were bIAP inhibitor 12, mIAP block -413, hIAP act 0.85, mIAP act 5.1*, hIAP block 14, bIAP activator 0.9 and mIAP inh conf -228.
c1coc(C2Nc3cccc4cccc(c34)N2)c1 was read as bIAP inhibitor 31, mIAP block 52*, hIAP act 1, mIAP act 0.48, hIAP block -3, bIAP activator 0.7 and mIAP inh conf 69*.
Screening CC(C)c1cc(N=NC(N)=O)cc(C(C)C)c1O returned bIAP inhibitor 49, mIAP block 18, hIAP act 1, mIAP act 0.82, hIAP block -4 and bIAP activator 0.5.
For O=C(NC1CCN(C(=O)Nc2ccc(F)cc2)CC1)c1ccc(F)cc1 the results were mIAP block -9, hIAP act 1, mIAP act 1.1 and hIAP block -5.
Screening CC(O)c1nc2ccccc2n1C/C=C/c1ccccc1 (configuration not stated) returned bIAP inhibitor -1, mIAP block 6, hIAP act 1.1, mIAP act 0.94, hIAP block -8 and bIAP activator 1.
Screening Cc1ccc(C2=NN(C3=NN=C(N)Cc4ncnn43)C(O)(C(F)(F)F)C2)cc1 (configuration not stated) returned bIAP inhibitor -47, mIAP block 17, hIAP act 0.84, mIAP act 0.83, hIAP block 16 and bIAP activator 1.5.
Screening CCc1cc(Cn2nc(-c3ccccc3)cc2C(=O)NCc2cccc(C(F)(F)F)c2)on1 returned mIAP block -244, hIAP act 0.95, mIAP act 3.4*, hIAP block 5 and mIAP inh conf -152.
`CCn1c(SCc2cc(=O)[nH]c3ccccc23)nnc1C1CC1` gave bIAP inhibitor 8, mIAP block -1, hIAP act 0.96, mIAP act 1, hIAP block 4 and bIAP activator 0.9.
Cc1ccc(C)c(CN2CCC(CNC(=O)Nc3ccc(C)c(C)c3)CC2)c1 was read as mIAP block -291, hIAP act 1.3, mIAP act 3.9*, hIAP block -27 and mIAP inh conf -121.
For CC(=O)c1sc2nc(-c3ccco3)ccc2c1N the results were mIAP block 59*, hIAP act 1.2, mIAP act 0.41, hIAP block -19 and mIAP inh conf 63*.
For CC1CN(C(=O)c2cc3cc(Br)ccc3[nH]2)CC(C)O1 (configuration not stated) the results were mIAP block 2, hIAP act 0.98, mIAP act 0.98 and hIAP block 2.
CCOC(=O)N1CCC(NC(=O)c2ccc3c(c2)N(Cc2ccc(C)cc2)CCS3)CC1 was read as bIAP inhibitor -4, mIAP block -23, hIAP act 1, mIAP act 1.2, hIAP block 0 and bIAP activator 1.
